This note sets out measurements from ChEMBL document CHEMBL1124558, “Differential effects of a series of hydroxamic acid derivatives on 5-lipoxygenase and cyclooxygenase from neutrophils and 12-lipoxygenase from platelets and their in vivo effects on inflammation and anaphylaxis” (J Med Chem, 1989).

SMILES strings stand for the structures.

The target of test [1] is T1, Polyunsaturated fatty acid 5-lipoxygenase (Rattus norvegicus, UniProt P12527).
T1 sequence (P12527 whole entry): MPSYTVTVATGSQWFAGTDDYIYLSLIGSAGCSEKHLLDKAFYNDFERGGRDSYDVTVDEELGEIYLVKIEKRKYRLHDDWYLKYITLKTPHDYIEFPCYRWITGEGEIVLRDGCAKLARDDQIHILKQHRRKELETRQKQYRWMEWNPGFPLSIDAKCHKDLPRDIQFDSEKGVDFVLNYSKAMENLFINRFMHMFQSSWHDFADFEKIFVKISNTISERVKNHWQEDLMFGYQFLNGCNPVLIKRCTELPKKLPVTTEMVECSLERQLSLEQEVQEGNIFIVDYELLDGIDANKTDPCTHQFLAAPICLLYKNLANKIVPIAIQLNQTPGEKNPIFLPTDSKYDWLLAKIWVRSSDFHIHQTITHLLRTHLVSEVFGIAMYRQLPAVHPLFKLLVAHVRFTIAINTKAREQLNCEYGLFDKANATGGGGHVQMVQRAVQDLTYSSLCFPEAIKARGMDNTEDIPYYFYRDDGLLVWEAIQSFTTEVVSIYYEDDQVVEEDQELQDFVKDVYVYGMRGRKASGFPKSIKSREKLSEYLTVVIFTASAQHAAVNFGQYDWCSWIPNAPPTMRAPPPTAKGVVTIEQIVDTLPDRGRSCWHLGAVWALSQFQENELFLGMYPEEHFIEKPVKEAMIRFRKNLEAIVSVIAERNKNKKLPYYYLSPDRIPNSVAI
Nature of the test: In vitro inhibition of rat polymorphonuclear leukocyte 5-lipoxygenase. An outline of the steps:
(§1)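 Intact glycogen-elicited peritoneal PMNs pooled from 4–5 Sprague-Dawley rats (250 g), preincubated 5 min at 30 °C with compound in DMSO (≤0.1% final) plus 1 μM indomethacin. Challenge with [14C]arachidonic acid (4 μM) and A23187 (0.8 μM) for 3 min. Extraction, TLC, 5-HETE by scintillation counting.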

A further test relates to Cavia porcellus. The test is described as follows: In vivo inhibitory activity against guinea pig systemic anaphylaxis when administered a compound dose (200 mg/kg) perorally. As to conditions: po. It counts as functional. The procedure, abridged: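 Male Hartley guinea pigs sensitised ip with ovalbumin (2.7 mg/kg) plus LPS adjuvant, then challenged 2 weeks later with 1% ovalbumin aerosol for 30 s. Pretreated with pyrilamine, indomethacin and propranolol 20 min before challenge. Compound given in PEG 400 1 h before challenge.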

For test [2], the target named is T2, Polyunsaturated fatty acid 5-lipoxygenase (Homo sapiens, UniProt P09917).
T2 sequence (P09917 whole entry): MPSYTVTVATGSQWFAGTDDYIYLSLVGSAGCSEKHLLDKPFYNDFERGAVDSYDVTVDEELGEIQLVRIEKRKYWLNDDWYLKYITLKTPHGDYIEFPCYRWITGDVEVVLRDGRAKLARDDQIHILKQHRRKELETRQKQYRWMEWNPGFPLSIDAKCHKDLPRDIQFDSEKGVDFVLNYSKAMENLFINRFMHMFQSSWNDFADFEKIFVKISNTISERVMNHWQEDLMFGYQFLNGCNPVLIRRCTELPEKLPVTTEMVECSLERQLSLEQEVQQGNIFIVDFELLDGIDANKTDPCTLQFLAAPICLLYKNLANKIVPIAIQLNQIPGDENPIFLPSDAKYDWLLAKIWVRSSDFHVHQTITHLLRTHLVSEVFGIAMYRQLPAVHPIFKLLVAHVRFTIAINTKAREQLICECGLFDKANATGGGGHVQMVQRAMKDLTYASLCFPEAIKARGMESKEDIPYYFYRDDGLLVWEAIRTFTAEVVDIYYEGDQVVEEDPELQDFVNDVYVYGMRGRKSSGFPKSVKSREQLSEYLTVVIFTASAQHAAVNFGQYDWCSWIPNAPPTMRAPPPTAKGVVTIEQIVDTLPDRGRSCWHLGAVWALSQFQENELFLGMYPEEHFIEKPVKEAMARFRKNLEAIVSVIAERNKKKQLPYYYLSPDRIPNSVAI
The test is described as follows: In vitro inhibition of polymorphonuclear leukocyte derived human 5-lipoxygenase. An outline of the steps: (§2)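 PMNs from venous blood of healthy volunteers, isolated by dextran sedimentation and Percoll gradient (>90% pure) and held in Ca/Mg PBS with 1 mg/mL glucose and 1 μM indomethacin. Challenged with calcium ionophore and [14C]arachidonic acid for 3 min. 5-HETE measured by TLC and scintillation counting; IC50 read graphically.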

The subject of the next test is Mus musculus. The test is described as follows: In vivo inhibition of mouse ear inflammation. The format is functional. Also on record: concentration or dose not given beside the values. An outline of the steps: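 Compound or ethanol vehicle applied topically to one ear of male DBA/2J mice 60 min before arachidonic acid (2 mg/ear). […] Groups of 5 mice.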
Another test addresses T3, Cyclooxygenase (Rattus norvegicus, UniProt P35355+Q63921).
T3 sequence (P35355 whole entry): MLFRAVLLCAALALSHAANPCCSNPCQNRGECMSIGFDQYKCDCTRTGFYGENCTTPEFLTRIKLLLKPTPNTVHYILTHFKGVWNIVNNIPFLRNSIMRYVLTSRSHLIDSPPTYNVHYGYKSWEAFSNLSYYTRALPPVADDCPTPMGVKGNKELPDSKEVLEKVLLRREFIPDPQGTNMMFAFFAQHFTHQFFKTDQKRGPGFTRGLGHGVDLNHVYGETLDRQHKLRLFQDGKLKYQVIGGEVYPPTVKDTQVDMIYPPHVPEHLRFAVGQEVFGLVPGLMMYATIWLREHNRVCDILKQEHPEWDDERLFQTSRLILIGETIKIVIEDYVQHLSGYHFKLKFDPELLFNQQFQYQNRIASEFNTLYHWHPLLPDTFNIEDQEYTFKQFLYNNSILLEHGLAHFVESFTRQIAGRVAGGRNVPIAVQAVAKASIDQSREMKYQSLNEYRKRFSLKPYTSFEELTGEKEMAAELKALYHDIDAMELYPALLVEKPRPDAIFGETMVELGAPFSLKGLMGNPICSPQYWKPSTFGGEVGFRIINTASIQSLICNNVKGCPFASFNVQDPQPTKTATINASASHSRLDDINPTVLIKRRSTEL
T3 sequence (Q63921 whole entry): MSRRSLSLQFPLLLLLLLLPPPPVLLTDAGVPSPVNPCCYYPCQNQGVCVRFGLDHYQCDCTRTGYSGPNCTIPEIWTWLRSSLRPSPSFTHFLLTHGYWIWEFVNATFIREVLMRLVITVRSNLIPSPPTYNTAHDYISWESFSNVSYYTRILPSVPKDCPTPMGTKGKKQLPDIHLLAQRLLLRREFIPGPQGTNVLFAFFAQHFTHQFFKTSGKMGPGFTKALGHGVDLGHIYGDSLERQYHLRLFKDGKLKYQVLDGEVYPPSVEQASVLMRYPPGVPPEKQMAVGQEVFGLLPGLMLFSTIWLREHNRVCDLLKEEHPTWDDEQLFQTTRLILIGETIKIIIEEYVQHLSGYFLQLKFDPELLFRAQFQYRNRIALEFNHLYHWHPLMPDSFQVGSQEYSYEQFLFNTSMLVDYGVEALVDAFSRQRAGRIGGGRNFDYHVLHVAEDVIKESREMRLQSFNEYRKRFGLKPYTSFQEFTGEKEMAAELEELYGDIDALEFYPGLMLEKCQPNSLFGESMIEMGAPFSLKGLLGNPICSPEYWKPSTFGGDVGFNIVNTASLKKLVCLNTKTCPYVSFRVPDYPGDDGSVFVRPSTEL
The test is described as follows: In vitro inhibitory activity against rat polymorphonuclear leukocyte Prostaglandin G/H synthase. It counts as functional. An outline of the steps: (§3)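 Glycogen-elicited peritoneal PMNs from Sprague-Dawley rats were homogenized at 0 °C in 0.1 M Tris-HCl pH 8.2 with 10 μM NDGA. Compound (DMSO ≤0.1%) was preincubated 5 min at 37 °C, then 8 μM [14C]arachidonic acid with 4 mM glutathione and epinephrine was added for 10 min. TxB2 and PGF2α were measured by TLC and scintillation counting.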

The target of test [3] is T4, Polyunsaturated fatty acid 5-lipoxygenase (Homo sapiens) (UniProt P09917).
T4 sequence (whole entry): T2 sequence (P09917 whole entry)
The test is described as follows: In vitro inhibitory activity against polymorphonuclear leukocyte 5-lipoxygenase in human cell at 1 uM. An outline of the steps: as §2

Test [4] addresses T5, Polyunsaturated fatty acid 5-lipoxygenase (Rattus norvegicus) (UniProt P12527).
T5 sequence (whole entry): T1 sequence (P12527 whole entry)
Nature of the test: In vitro inhibitory activity against polymorphonuclear leukocyte 5-lipoxygenase in rat cell at 3 uM. An outline of the steps: as §1

Test [5] relates to 5-lipoxygenase (Cavia porcellus). Nature of the test: Inhibitory activity against polymorphonuclear leukocyte 5-lipoxygenase using guinea pig supernatant at 10 uM.
The target of test [6] is T4, Polyunsaturated fatty acid 5-lipoxygenase (Homo sapiens). Nature of the test: In vitro inhibitory activity against polymorphonuclear leukocyte 5-lipoxygenase in human cell at 10 uM. The procedure, abridged:
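Human PMNs from venous blood of a healthy volunteer (EDTA) were purified by dextran sedimentation, a Percoll gradient and NH4Cl red-cell lysis (>90% pure). They were held in Ca/Mg PBS with 1 mg/mL glucose and 1 μM indomethacin, then challenged with A23187 (0.8 μM) and [14C]arachidonic acid (4 μM) for 3 min. 5-HETE was measured by TLC and scintillation counting.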

The target in test [7] is Cyclooxygenase (Rattus norvegicus) (UniProt P35355+Q63921). The test is described as follows: In vitro inhibitory activity against rat polymorphonuclear leukocyte Prostaglandin G/H synthase at 100 uM. The format is protein assay. The procedure, abridged:
as §3

In test [8] the target is T6, Arachidonate 12-lipoxygenase (Rattus norvegicus) (UniProt Q02759).
T6 sequence (whole entry): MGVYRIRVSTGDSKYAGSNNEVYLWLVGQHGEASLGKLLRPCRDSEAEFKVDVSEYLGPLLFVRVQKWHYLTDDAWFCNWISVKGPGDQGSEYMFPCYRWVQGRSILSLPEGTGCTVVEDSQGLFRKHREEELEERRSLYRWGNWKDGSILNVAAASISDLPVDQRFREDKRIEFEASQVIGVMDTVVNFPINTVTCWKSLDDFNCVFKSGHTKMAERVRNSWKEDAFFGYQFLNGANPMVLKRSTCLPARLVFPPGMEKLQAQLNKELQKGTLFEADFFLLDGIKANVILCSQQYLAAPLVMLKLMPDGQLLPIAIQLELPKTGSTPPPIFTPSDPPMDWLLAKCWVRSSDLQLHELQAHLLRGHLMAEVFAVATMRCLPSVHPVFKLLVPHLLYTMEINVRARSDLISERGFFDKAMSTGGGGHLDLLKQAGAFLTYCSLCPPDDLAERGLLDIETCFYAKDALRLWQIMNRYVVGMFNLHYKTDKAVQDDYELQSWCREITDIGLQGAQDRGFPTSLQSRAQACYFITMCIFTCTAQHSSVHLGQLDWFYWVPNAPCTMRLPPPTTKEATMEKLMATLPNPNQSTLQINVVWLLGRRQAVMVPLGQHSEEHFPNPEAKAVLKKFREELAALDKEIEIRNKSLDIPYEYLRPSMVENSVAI
Nature of the test: In vitro inhibitory activity against rat platelet 12-lipoxygenase at 10 uM. An outline of the steps:
(§4)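 Cell-free cytosolic 12-lipoxygenase from Sprague-Dawley rat platelets (0.4 mg/mL), preincubated 5 min at 30 °C with compound in DMSO (≤0.1% final), 25 mM Tris pH 7.4, 1 μM indomethacin, 100 μM glutathione; reaction started with 6 μM [14C]arachidonic acid and quenched with citric acid/NDGA after 3 min. 12-HETE isolated by TLC and counted by scintillation; % inhibition, duplicate.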

The target of test [9] is T6, Arachidonate 12-lipoxygenase (Rattus norvegicus). The test is described as follows: In vitro inhibitory activity against rat platelet 12-lipoxygenase at 100 uM. The procedure, abridged:
as §4

As usually defined, the IC50 is the point on the concentration scale where inhibition reaches its midpoint. As usually defined, the inhibition in vivo is the drop in the measured response relative to a control, in per cent. A word on the Inhibition: it is the relative decrease from the control value, in per cent. As for `CCCN(O)C(=O)Cc1ccc(OCc2ccccc2)cc1`, the IC50 in [1] came out at 100 nM; in [2] it was 160 nM; on Cyclooxygenase, 30000 nM. The compound also displayed an inhibition in vivo at 200 mg/kg with Cavia porcellus of 0%. Moreover, the Inhibition in the test on Mus musculus turned out to be 82%.

By inhibition is commonly meant the change of the read-out against control, counted positive when it falls. On to `O=C(CCCc1ccccc1)NO` [PHENYLBUTYRYLHYDROXAMIC ACID], for which, in the test on Cavia porcellus, the inhibition in vivo at 200 mg/kg is 11%. The compound also returned an Inhibition in the test on Mus musculus of 28%. The inhibition in test [3] is -8%; in test [4], 11%.

With `O=C(CCCc1ccccc1)NCCc1ccccc1`, the inhibition was 12% in [5], less than 10% in test [6], less than 10% in test [7] and less than 10% in [8].

Regarding `O=C(c1ccc(OCc2ccccc2)cc1)N(O)CCc1ccccc1`, the inhibition in test [9] is less than 10%. In addition, on Cyclooxygenase, the half-inhibitory concentration (IC50) was found to be 75000 nM.
